Experimental data reported in ChEMBL document CHEMBL4033799, “Stable and Long-Lasting, Novel Bicyclic Peptide Plasma Kallikrein Inhibitors for the Treatment of Diabetic Macular Edema” (J Med Chem, 2018).

Assays:
Kallikrein-13 = target: T1, Kallikrein-13 (Homo sapiens, UniProt Q9UKR3); assay: Inhibition of recombinant human C-terminal polyHis-tagged KLK13 (1 to 262 residues) expressed in HEK293 cells using fluorogenic Boc-VPR-AMC peptide as substrate by fluorescence based assay
T1 sequence (Q9UKR3 whole entry): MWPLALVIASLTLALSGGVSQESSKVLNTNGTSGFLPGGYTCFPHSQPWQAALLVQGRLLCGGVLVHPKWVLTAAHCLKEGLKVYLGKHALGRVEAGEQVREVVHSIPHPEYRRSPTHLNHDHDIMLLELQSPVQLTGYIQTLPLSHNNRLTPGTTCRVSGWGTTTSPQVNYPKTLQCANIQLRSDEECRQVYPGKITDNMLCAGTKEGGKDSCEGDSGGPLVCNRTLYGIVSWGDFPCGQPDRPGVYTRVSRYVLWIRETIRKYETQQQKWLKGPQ
Outline: (§1)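 Panel of human serine proteases. Substrates and assay conditions followed each supplier's recommendations. Peptides were first screened at 50 μM. Where inhibition was detectable, hydrolytic activity was measured across a range of peptide concentrations. Ki was obtained by fitting to the tight-binding inhibitor rate equation.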

Kallikrein-5 = target: T2, Kallikrein-5 (Homo sapiens, UniProt Q9Y337); assay: Inhibition of recombinant human C-terminal 10His-tagged KLK5 (67 to 293 residues) expressed in mouse NS0 cells using fluorogenic Boc-VPR-AMC peptide as substrate after 5 mins by fluorescence based assay
T2 sequence (Q9Y337 whole entry): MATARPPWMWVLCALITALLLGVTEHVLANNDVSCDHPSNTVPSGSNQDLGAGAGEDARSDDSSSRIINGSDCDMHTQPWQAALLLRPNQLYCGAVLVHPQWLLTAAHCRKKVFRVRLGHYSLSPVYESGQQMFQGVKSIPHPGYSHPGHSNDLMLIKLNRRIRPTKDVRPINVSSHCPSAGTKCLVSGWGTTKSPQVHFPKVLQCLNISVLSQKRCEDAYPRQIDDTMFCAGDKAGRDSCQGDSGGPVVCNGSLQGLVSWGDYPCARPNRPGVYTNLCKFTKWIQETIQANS
Outline: (§2)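 Human serine proteases were assayed with substrates and conditions set by each supplier's recommendations. Peptides were first screened at 50 μM. Where inhibition was detected, Ki was determined from activity across peptide concentrations using a tight-binding rate equation.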

Coagulation factor XII = target: T3, Coagulation factor XII (Homo sapiens, UniProt P00748); assay: Inhibition of human factor 12a using fluorogenic peptide as substrate by fluorescence based assay; outline: as §2
T3 sequence (P00748 whole entry): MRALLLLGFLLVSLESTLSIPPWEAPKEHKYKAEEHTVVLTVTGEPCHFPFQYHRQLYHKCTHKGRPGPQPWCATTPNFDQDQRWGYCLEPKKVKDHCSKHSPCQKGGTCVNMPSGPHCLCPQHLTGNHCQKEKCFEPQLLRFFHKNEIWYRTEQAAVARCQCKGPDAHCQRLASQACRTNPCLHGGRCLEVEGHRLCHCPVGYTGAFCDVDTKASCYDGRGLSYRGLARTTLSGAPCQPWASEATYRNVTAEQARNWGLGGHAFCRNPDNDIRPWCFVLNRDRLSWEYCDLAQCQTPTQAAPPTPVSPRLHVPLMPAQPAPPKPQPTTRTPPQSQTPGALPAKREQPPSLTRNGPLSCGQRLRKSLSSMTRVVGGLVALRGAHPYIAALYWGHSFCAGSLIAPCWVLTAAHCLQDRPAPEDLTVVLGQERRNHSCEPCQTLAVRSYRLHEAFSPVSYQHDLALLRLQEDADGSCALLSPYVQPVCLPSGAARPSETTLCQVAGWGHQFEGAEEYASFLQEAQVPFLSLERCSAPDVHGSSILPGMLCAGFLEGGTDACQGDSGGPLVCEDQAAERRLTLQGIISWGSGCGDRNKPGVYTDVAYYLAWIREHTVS

Plasminogen = Plasminogen (Homo sapiens, UniProt P00747); assay: Inhibition of recombinant human plasmin using fluorogenic D-AFK-ANSNH-iC4H9.2HBr peptide as substrate by fluorescence based assay; outline: as §1
[1] = Inhibition of rabbit plasma kallikrein using fluorogenic H-Pro-Phe-Arg-AMC peptide as substrate preincubated for 15 mins followed by substrate addition measured by fluorescence-based assay; set-up: species or system Oryctolagus cuniculus; details: read-out: Ki(app)
Outline: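 Assays ran at 25 °C in 50 mM Tris-HCl, 250 mM NaCl, 1.5 μM BSA, pH 7.5. PKal (nominal 1–2 nM) was preincubated 15 min with serially diluted peptide. […] Human PKal was purified from plasma; rat PKal was made in-house or bought; other species were purified in-house from kaolin-activated plasma.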

[2] = Inhibition of cynomolgus monkey plasma kallikrein using fluorogenic H-Pro-Phe-Arg-AMC peptide as substrate preincubated for 15 mins followed by substrate addition measured by fluorescence-based assay; details: read-out: Ki(app)
[3] = Inhibition of dog plasma kallikrein using fluorogenic H-Pro-Phe-Arg-AMC peptide as substrate preincubated for 15 mins followed by substrate addition measured by fluorescence-based assay; details: read-out: Ki(app)
Kallikrein-2 = target: T4, Kallikrein-2 (Homo sapiens, UniProt P20151); assay: Inhibition of recombinant human C-terminal 10His-tagged KLK2 (1 to 261 residues) expressed in mouse NS0 cells using fluorogenic PFR-AMC peptide as substrate after 5 mins by fluorescence based assay; outline: as §2
T4 sequence (P20151 whole entry): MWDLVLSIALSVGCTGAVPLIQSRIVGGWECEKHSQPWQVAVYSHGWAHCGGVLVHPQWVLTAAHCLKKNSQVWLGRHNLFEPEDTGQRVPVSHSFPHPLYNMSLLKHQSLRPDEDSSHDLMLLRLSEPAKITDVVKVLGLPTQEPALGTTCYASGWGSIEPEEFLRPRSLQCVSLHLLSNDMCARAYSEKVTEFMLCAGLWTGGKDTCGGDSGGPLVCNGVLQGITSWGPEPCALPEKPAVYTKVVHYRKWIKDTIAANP

Kallikrein-12 = target: T5, Kallikrein-12 (Homo sapiens, UniProt Q9UKR0); assay: Inhibition of recombinant human C-terminal 10His-tagged KLK12 (18 to 248 residues) expressed in mouse NS0 cells using fluorogenic Boc-VPR-AMC peptide as substrate by fluorescence based assay; outline: as §2
T5 sequence (Q9UKR0 whole entry): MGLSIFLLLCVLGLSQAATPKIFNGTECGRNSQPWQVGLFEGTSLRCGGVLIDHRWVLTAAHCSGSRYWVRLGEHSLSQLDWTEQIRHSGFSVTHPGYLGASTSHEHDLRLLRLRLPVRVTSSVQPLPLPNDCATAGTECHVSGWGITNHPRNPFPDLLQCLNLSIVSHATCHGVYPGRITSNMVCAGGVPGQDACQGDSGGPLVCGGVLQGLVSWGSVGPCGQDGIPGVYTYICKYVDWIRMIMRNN

Sequence of Plasminogen (P00747 97-580 limits assumed): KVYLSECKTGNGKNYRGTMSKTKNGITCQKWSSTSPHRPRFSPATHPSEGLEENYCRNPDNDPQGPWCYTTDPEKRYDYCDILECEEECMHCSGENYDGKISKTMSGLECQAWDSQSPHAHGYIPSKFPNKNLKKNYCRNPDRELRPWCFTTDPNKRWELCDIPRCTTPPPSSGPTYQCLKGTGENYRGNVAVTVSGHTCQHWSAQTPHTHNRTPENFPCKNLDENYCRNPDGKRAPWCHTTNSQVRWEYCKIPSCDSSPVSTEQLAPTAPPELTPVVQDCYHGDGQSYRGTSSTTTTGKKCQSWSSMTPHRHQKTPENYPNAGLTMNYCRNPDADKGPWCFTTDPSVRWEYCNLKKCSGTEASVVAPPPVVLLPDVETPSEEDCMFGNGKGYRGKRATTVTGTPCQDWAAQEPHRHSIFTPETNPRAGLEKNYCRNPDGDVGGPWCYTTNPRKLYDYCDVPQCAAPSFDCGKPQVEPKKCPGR
Sequence of Plasminogen (P00747 581-810 limits assumed): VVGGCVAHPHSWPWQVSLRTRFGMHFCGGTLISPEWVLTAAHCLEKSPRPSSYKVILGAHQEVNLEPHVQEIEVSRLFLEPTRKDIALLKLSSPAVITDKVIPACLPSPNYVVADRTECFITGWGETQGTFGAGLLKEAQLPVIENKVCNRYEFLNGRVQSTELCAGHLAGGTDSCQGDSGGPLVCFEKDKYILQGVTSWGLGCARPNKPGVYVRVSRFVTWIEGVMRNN

| Ki (Kallikrein-13; hek293) [µM] | Ki (Kallikrein-5) [µM] | Ki (Coagulation factor XII) [µM] | Ki (Plasminogen) [µM] | Ki [1] [µM] | Ki [2] [µM] | Ki [3] [µM] | Ki (Kallikrein-2) [µM] | Ki (Kallikrein-12) [µM] | Ki (Kallikrein-13) [µM] | Structure (SMILES) |
| --- | --- | --- | --- | --- | --- | --- | --- | --- | --- | --- |
| > 50 | 50 | > 50 | > 50 | 1.45 | 0.0031 | 0.5 | > 50 | > 50 | – | CC(=O)N[C@H]1CSCc2cc3cc(c2)CSC[C@H](C(=O)N[C@@H](C)C(=O)N(C)CC(=O)N(C)CC(=O)N(C)CC(=O)N[C@H](CCCNC(=N)N)C(=O)N[C@H](CCCNC(=N)N)C(=O)O)NC(=O)[C@H](CC(C)C)NC(=O)[C@@H]2CCCN2C(=O)[C@H](C)NC(=O)[C@H](CC(=O)O)NC(=O)[C@H](Cc2c[nH]c4ccccc24)NC(=O)[C@@H]2CCCN2C(=O)[C@H](CSC3)NC(=O)[C@H](Cc2c[nH]c3ccccc23)NC(=O)[C@@H]2CCCN2C(=O)[C@H](CC(N)=O)NC(=O)[C@H](Cc2c[nH]c3ccccc23)NC(=O)[C@H]([C@@H](C)O)NC(=O)[C@H](CC(N)=O)NC1=O |
| > 50 | > 50 | > 50 | > 50 | 3.4 | 0.0027 | 0.08 | 10 | > 50 | – | CC(=O)N[C@H]1CSCc2cc3cc(c2)CSC[C@H](NC(=O)[C@H](CCCCNC(=N)N)NC(=O)[C@H](Cc2ccc(O)cc2)NC(=O)[C@@H]2CCN2C(=O)[C@H](Cc2ccccc2)NC(=O)[C@H](CO)NC1=O)C(=O)N[C@@H](C)CN[C@@H](Cc1cnc[nH]1)C(=O)N[C@@H](CCC(N)=O)C(=O)N[C@@H](CC(=O)O)C(=O)N[C@@H](CC(C)C)C(=O)N[C@H](C(=O)O)CSC3 |
| – | 0.8 | > 50 | > 50 | 2.65 | 0.00086 | 0.022 | 10 | > 50 | 0.82 | CC[C@H](C)[C@@H]1NC(=O)[C@H](CC(=O)O)NC(=O)[C@@H]2CCCN2C(=O)[C@H](Cc2ccc(O)cc2)NC(=O)[C@H](Cc2ccc(O)cc2)NC(=O)[C@H](C(C)C)NC(=O)[C@@H]2CSCc3cc(cc(c3)CSC[C@@H](C(=O)N[C@@H](C)C(=O)N(C)CC(=O)N(C)CC(=O)N(C)CC(=O)N[C@H](CCCNC(=N)N)C(=O)N[C@H](CCCNC(=N)N)C(=O)O)NC1=O)CSC[C@H](NC(C)=O)C(=O)N[C@@H](CO)C(=O)N[C@@H](Cc1ccccc1)C(=O)N1CCC1C(=O)N[C@@H](Cc1ccc(O)cc1)C(=O)N[C@@H](CCCCNC(=N)N)C(=O)N2 (some centres not stated) |
